Source: ChEMBL document CHEMBL1149884, “Investigating biological activity spectrum for novel quinoline analogues 2: hydroxyquinolinecarboxamides with photosynthesis-inhibiting activity” (Bioorg Med Chem, 2008)
Activity calls are given as the source filed them. The rule behind the calls is not given here.

Legend:
Spinacia oleracea = experiment: Herbicidal activity in Spinacia oleracea assessed as inhibition of photosynthetic electron transport by decrease in oxygen evolution; type: functional
Outline: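 Spinach chloroplast PET measured as oxygen evolution in phosphate buffer (0.02 mol/L, pH 7.2) with sucrose 0.4 mol/L, MgCl₂ 0.005 mol/L, NaCl 0.015 mol/L. Chl 30 mg/L, halogen lamp irradiation (~100 W/m², 10 cm, water filter), 22 °C. IC50 = molar concentration giving 50% decrease in oxygen evolution vs untreated control.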

[1] = Lipophilicity, log K of the compound; type: physicochemical
Outline: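 Isocratic RP-HPLC on end-capped C18 column, methanol as organic modifier. Retention times taken in minutes. Capacity factor K derived from them, and log K used as a lipophilicity index.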

Chlorella vulgaris = experiment: Herbicidal activity against Chlorella vulgaris Beij assessed as decrease in chlorophyll content after 7 days; type: functional, organism-based; conditions: for IC50: 168 h
Outline: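 C. vulgaris grown statically at room temperature (16 h light/8 h dark, 80 µmol/m² s PAR, pH 7.2), starting Chl 0.01 mg/L. Exposed 7 days to 100, 75, 50, 25, 8.3, 4.2, 0.83 µmol/L (DMSO ≤0.25%, matched DMSO controls). Chl read spectrophotometrically after methanol extraction. IC50 = 50% Chl decrease vs control, else mean % of control over 100–0.83 µmol/L ± SD.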

Row | SMILES | IC50 (Spinacia oleracea) [µM] | log K [1] | IC50 (Chlorella vulgaris) [µM] | Activity (Spinacia oleracea) | Activity (Chlorella vulgaris) | log K ([1]; octanol/water)
1 | Cc1ccc2c(O)c(C(=O)Nc3ccc(Cl)cc3)ccc2n1 | 265 | 0.3812 | 23.8 | – | – | –
2 | Cc1ccc2ccc(C(=O)NCCc3ccccc3)c(O)c2n1 | – | 0.2404 | – | inactive | – | –
3 | Cc1ccc2c(O)c(C(=O)NC(C)c3ccc(F)cc3)ccc2n1 (stereo unspecified) | 426 | 0.3663 | – | – | – | –
4 | Cc1ccc2c([N+](=O)[O-])cc(C(=O)NCc3ccccc3)c(O)c2n1 | 32 | 0.4021 | – | – | inactive | –
5 | Cc1ccc2ccc(C(=O)NCCc3ccc(F)cc3)c(O)c2n1 | – | 0.3342 | 15.9 | inactive | – | –
6 | Cc1ccc2c(O)c(C(=O)NCCc3ccc(O)cc3)ccc2n1 | 16 | 0.3775 | – | – | – | –
7 | Cc1ccc2ccc(C(=O)NC(C)c3ccc(F)cc3)c(O)c2n1 (stereo unspecified) | – | 0.372 | 83.3 | inactive | – | –
8 | Cc1ccc2ccc(C(=O)NCCNC(=O)c3ccc4ccc(C)nc4c3O)c(O)c2n1 | – | 0.1109 | 93.7 | inactive | – | –
9 | Cc1ccc2c([N+](=O)[O-])cc(C(=O)NC(C)c3ccc(F)cc3)c(O)c2n1 (stereo unspecified) | 8.7 | 0.4283 | 43.6 | – | – | –
10 | Cc1ccc(CNC(=O)c2ccc3nc(C)ccc3c2O)cc1 | 468 | 0.38 | – | – | – | –
11 | Cc1ccc2ccc(C(=O)NNC(=O)c3ccccc3O)c(O)c2n1 | – | – | – | inactive | inactive | 0.6361
12 | Cc1ccc2ccc(C(=O)NCc3ccccc3)c(O)c2n1 | – | 0.2812 | 17.2 | inactive | – | –
13 | Cc1ccc2ccc(C(=O)NCc3ccc(F)cc3)c(O)c2n1 | – | 0.3389 | 158 | inactive | – | –
14 | Cc1ccc2c(O)c(C(=O)NCCCCc3ccccc3)ccc2n1 | 7.2 | 0.4173 | 10.9 | – | – | –
15 | Cc1ccc2ccc(C(=O)NCCCNC(=O)c3ccc4ccc(C)nc4c3O)c(O)c2n1 | – | 0.1168 | 149 | inactive | – | –
16 | Cc1ccc(CNC(=O)c2cc([N+](=O)[O-])c3ccc(C)nc3c2O)cc1 | 107 | 0.4304 | – | – | inactive | –
17 | Cc1ccc2c([N+](=O)[O-])cc(C(=O)NCc3ccc(F)cc3)c(O)c2n1 | 95 | 0.4136 | – | – | inactive | –
18 | COc1ccc(CNC(=O)c2cc([N+](=O)[O-])c3ccc(C)nc3c2O)cc1 | 137 | 0.4087 | – | – | inactive | –
19 | COc1ccc(CNC(=O)c2ccc3ccc(C)nc3c2O)cc1 | – | 0.2843 | 4.8 | inactive | – | –
20 | Cc1ccc2c(O)c(C(=O)NCCCNC(=O)c3ccc4nc(C)ccc4c3O)ccc2n1 | 819 | 0.1203 | 19.5 | – | – | –
21 | Cc1ccc2ccc(C(=O)NCCCCc3ccccc3)c(O)c2n1 | – | 0.5075 | 8.5 | inactive | – | –
22 | Cc1ccc2ccc(C(=O)NCCO)c(O)c2n1 | – | 0.2629 | – | inactive | inactive | –
23 | Cc1ccc2c(O)c(C(=O)NC(=O)NC(=O)c3ccc4nc(C)ccc4c3O)ccc2n1 | 833 | 0.612 | 5.5 | – | – | –
24 | Cc1ccc(CNC(=O)c2ccc3ccc(C)nc3c2O)cc1 | – | 0.3793 | 7.2 | inactive | – | –
25 | Cc1ccc2c(O)c(C(=O)Nc3ccc4c(O)c(C(=O)O)cc([N+](=O)[O-])c4n3)ccc2n1 | 114 | 0.4072 | – | – | – | –
26 | CN(C)C(=O)Nc1ccc(Cl)c(Cl)c1 [DCMU] | 1.9 | – | – | – | – | –
